Source: ChEMBL document CHEMBL1134346, “Labeling and evaluation of N-[11C]methylated quinoline-2-carboxamides as potential radioligands for visualization of peripheral benzodiazepine receptors” (J Med Chem, 2001)

Assays:
Rattus norvegicus [1] = organism: Rattus norvegicus; test: Tissue (pituitary) distribution in Albino male CD rats after 30 minutes expressed as percent of injected dose per gram of organ.; format: ADME, organism-based, Pituitary gland; conditions: in vivo, 0.5 h
Procedure, shortened: (§1)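 Male albino CD rats (225-250 g) received the 11C-labelled radioligand in saline by tail-vein injection. Three rats per time point were decapitated under light ether anaesthesia at 5, 15, 30, 60 or 90 min. Blood was collected heparinized and plasma separated by centrifugation. The pituitary was dissected from the brain. Lung, liver (three-lobe pieces) and right deltoid muscle were sampled, washed in cold saline, gamma-counted and weighed. Results are %I.D./g.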

Rattus norvegicus [2] = organism: Rattus norvegicus; test: Tissue (lung) distribution in Albino male CD rats after 5 minutes expressed as percent of injected dose per gram of organ.; format: ADME, organism-based; conditions: in vivo; procedure, shortened: as §1
Rattus norvegicus [3] = organism: Rattus norvegicus; test: Tissue (plasma) distribution in Albino male CD rats after 5 minutes expressed as percent of injected dose per gram of organ.; format: ADME, organism-based; conditions: in vivo; procedure, shortened: as §1
Rattus norvegicus [4] = organism: Rattus norvegicus; test: Tissue (adrenal gland) distribution in Albino male CD rats after 30 minutes expressed as percent of injected dose per gram of organ.; format: ADME, organism-based; conditions: in vivo, 0.5 h
Procedure, shortened: (§2)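 Radioligand given in saline into tail vein of male albino CD rats (225-250 g); 100-200 µCi per animal, 1-2 Ci/µmol at injection depending on radioligand. Three rats per time point were decapitated under light ether anaesthesia. Blood, plasma, brain regions and washed organs were weighed and gamma-counted. Uptake is %I.D./g tissue, mean ± SD.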

Rattus norvegicus [5] = organism: Rattus norvegicus; test: Tissue (spleen) distribution in Albino male CD rats after 30 minutes expressed as percent of injected dose per gram of organ.; format: ADME, organism-based; conditions: in vivo, 0.5 h; procedure, shortened: as §1
Rattus norvegicus [6] = organism: Rattus norvegicus; test: Tissue (muscle) distribution in Albino male CD rats after 60 minutes expressed as percent of injected dose per gram of organ.; format: ADME, organism-based; conditions: in vivo, 1 h; procedure, shortened: as §1
Rattus norvegicus [7] = organism: Rattus norvegicus; test: Tissue (testicle) distribution in Albino male CD rats after 30 minutes expressed as percent of injected dose per gram of organ.; format: ADME, organism-based; conditions: in vivo, 0.5 h; procedure, shortened: as §1
Rattus norvegicus [8] = organism: Rattus norvegicus; test: Tissue (heart) concentration of radioactivity at 30 min post-injection into Albino male CD rats with vehicle.; format: ADME, organism-based; conditions: in vivo, 0.5 h
Procedure, shortened: (§3)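 Separate groups of five rats received tail-vein PK 11195 (1.4-1.6 mg; 5 mg/kg) in 30 µL DMSO:EtOH 1:1, or vehicle alone, immediately before iv radioligand (90-170 µCi in saline, 0.9-1 Ci/µmol). Rats were decapitated at 30 min and tissues gamma-counted; values are %I.D./g.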

Rattus norvegicus [9] = organism: Rattus norvegicus; test: Tissue (pituitary) distribution in Albino male CD rats after 60 minutes expressed as percent of injected dose per gram of organ.; format: ADME, organism-based, Pituitary gland; conditions: in vivo, 1 h; procedure, shortened: as §1
Rattus norvegicus [10] = organism: Rattus norvegicus; test: Tissue (intestine) distribution in Albino male CD rats after 90 minutes expressed as percent of injected dose per gram of organ.; format: ADME, organism-based; conditions: in vivo, 1.5 h; procedure, shortened: as §2
Rattus norvegicus [11] = organism: Rattus norvegicus; test: Tissue (adrenal gland) concentration of radioactivity at 30 min post-injection into Albino male CD rats with vehicle.; format: ADME, organism-based; conditions: in vivo, 0.5 h; procedure, shortened: as §3
Rattus norvegicus [12] = organism: Rattus norvegicus; test: Tissue (muscle) concentration of radioactivity at 30 min post-injection into Albino male CD rats with vehicle.; format: ADME, organism-based; conditions: in vivo, 0.5 h
Procedure, shortened: (§4)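 Blocking study in male albino CD rats, five per group. Immediately before the 11C radioligand (in saline, i.v. tail vein), rats received 30 µL tail-vein PK 11195 (5 mg/kg; 1.4-1.6 mg) in DMSO:EtOH 1:1, or vehicle. Rats were decapitated at 30 min. Tissues were dissected, washed, gamma-counted and weighed as in the biodistribution study. Results are %I.D./g.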

[13] = target: Translocator protein (Rattus norvegicus) (UniProt P16257); test: Tissue (spleen) concentration of radioactivity at 30 min post-injection into Albino male CD rats after pretreatment with cold PK 11195.; format: functional, tissue-based; procedure, shortened: as §4
Translocator protein (Rattus norvegicus), sequence (P16257 whole entry, looked up): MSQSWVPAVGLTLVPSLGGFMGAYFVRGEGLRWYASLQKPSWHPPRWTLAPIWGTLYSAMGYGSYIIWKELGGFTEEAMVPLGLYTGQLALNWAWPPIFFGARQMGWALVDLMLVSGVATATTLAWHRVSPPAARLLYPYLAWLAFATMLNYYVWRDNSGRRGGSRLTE

Rattus norvegicus [14] = organism: Rattus norvegicus; test: Tissue (heart) distribution in Albino male CD rats after 15 minutes expressed as percent of injected dose per gram of organ.; format: ADME, organism-based; conditions: in vivo, 0.25 h; procedure, shortened: as §2
Rattus norvegicus [15] = organism: Rattus norvegicus; test: Tissue (muscle) distribution in Albino male CD rats after 5 minutes expressed as percent of injected dose per gram of organ.; format: ADME, organism-based; conditions: in vivo; procedure, shortened: as §1
Rattus norvegicus [16] = organism: Rattus norvegicus; test: Tissue (muscle) distribution in Albino male CD rats after 90 minutes expressed as percent of injected dose per gram of organ.; format: ADME, organism-based; conditions: in vivo, 1.5 h; procedure, shortened: as §1
Rattus norvegicus [17] = organism: Rattus norvegicus; test: Tissue (liver) distribution in Albino male CD rats after 90 minutes expressed as percent of injected dose per gram of organ.; format: ADME, organism-based; conditions: in vivo, 1.5 h; procedure, shortened: as §1
Rattus norvegicus [18] = organism: Rattus norvegicus; test: Tissue (liver) distribution in Albino male CD rats after 60 minutes expressed as percent of injected dose per gram of organ.; format: ADME, organism-based; conditions: in vivo, 1 h; procedure, shortened: as §1
[19] = target: Translocator protein (Rattus norvegicus) (UniProt P16257); test: Tissue (muscle) concentration of radioactivity at 30 min post-injection into Albino male CD rats after pretreatment with cold PK 11195.; format: functional; procedure, shortened: as §4
Rattus norvegicus [20] = organism: Rattus norvegicus; test: Tissue (heart) distribution in Albino male CD rats after 90 minutes expressed as percent of injected dose per gram of organ.; format: ADME, organism-based; conditions: in vivo, 1.5 h; procedure, shortened: as §2
Rattus norvegicus [21] = organism: Rattus norvegicus; test: Tissue (adrenal gland) distribution in Albino male CD rats after 15 minutes expressed as percent of injected dose per gram of organ.; format: ADME, organism-based; conditions: in vivo, 0.25 h; procedure, shortened: as §2
Rattus norvegicus [22] = organism: Rattus norvegicus; test: Tissue (blood) distribution in Albino male CD rats after 5 minutes expressed as percent of injected dose per gram of organ.; format: ADME, organism-based; conditions: in vivo; procedure, shortened: as §2
Rattus norvegicus [23] = organism: Rattus norvegicus; test: Tissue (kidney) distribution in Albino male CD rats after 90 minutes expressed as percent of injected dose per gram of organ.; format: ADME, organism-based; conditions: in vivo, 1.5 h; procedure, shortened: as §2
Rattus norvegicus [24] = organism: Rattus norvegicus; test: Tissue (lung) concentration of radioactivity at 30 min post-injection into Albino male CD rats with vehicle.; format: ADME, organism-based; conditions: in vivo, 0.5 h; procedure, shortened: as §4
[25] = target: Translocator protein (Rattus norvegicus) (UniProt P16257); test: Tissue (lung) concentration of radioactivity at 30 min post-injection into Albino male CD rats after pretreatment with cold PK 11195.; format: functional; procedure, shortened: as §4
Rattus norvegicus [26] = organism: Rattus norvegicus; test: Tissue (lung) distribution in Albino male CD rats after 60 minutes expressed as percent of injected dose per gram of organ.; format: ADME, organism-based; conditions: in vivo, 1 h; procedure, shortened: as §1
Rattus norvegicus [27] = organism: Rattus norvegicus; test: Tissue (cortex) distribution in Albino male CD rats after 30 minutes expressed as percent of injected dose per gram of organ.; format: ADME, organism-based; conditions: in vivo, 0.5 h; procedure, shortened: as §2
[28] = target: Translocator protein (Rattus norvegicus) (UniProt P16257); test: Tissue (heart) concentration of radioactivity at 30 min post-injection into Albino male CD rats after pretreatment with cold PK 11195.; format: functional; procedure, shortened: as §3
Rattus norvegicus [29] = organism: Rattus norvegicus; test: Tissue (spleen) distribution in Albino male CD rats after 90 minutes expressed as percent of injected dose per gram of organ.; format: ADME, organism-based; conditions: in vivo, 1.5 h
Rattus norvegicus [30] = organism: Rattus norvegicus; test: Tissue (testicle) distribution in Albino male CD rats after 90 minutes expressed as percent of injected dose per gram of organ.; format: ADME, organism-based; conditions: in vivo, 1.5 h
Rattus norvegicus [31] = organism: Rattus norvegicus; test: Tissue (intestine) distribution in Albino male CD rats after 5 minutes expressed as percent of injected dose per gram of organ.; format: ADME, organism-based; conditions: in vivo; procedure, shortened: as §2
Rattus norvegicus [32] = organism: Rattus norvegicus; test: Tissue (cerebellum) distribution in Albino male CD rats after 15 minutes expressed as percent of injected dose per gram of organ.; format: ADME, organism-based; conditions: in vivo, 0.25 h; procedure, shortened: as §2
Rattus norvegicus [33] = organism: Rattus norvegicus; test: Tissue (cerebellum) distribution in Albino male CD rats after 5 minutes expressed as percent of injected dose per gram of organ.; format: ADME, organism-based; conditions: in vivo; procedure, shortened: as §2
Rattus norvegicus [34] = organism: Rattus norvegicus; test: Tissue (testicle) distribution in Albino male CD rats after 15 minutes expressed as percent of injected dose per gram of organ.; format: ADME, organism-based; conditions: in vivo, 0.25 h; procedure, shortened: as §1
[35] = target: Translocator protein (Rattus norvegicus) (UniProt P16257); test: Tissue (kidney) concentration of radioactivity at 30 min post-injection into Albino male CD rats after pretreatment with cold PK 11195.; format: functional, tissue-based; procedure, shortened: as §3
Rattus norvegicus [36] = organism: Rattus norvegicus; test: Tissue (kidney) concentration of radioactivity at 30 min post-injection into Albino male CD rats with vehicle.; format: ADME, organism-based; conditions: in vivo, 0.5 h; procedure, shortened: as §3
Rattus norvegicus [37] = organism: Rattus norvegicus; test: Tissue (plasma) distribution in Albino male CD rats after 30 minutes expressed as percent of injected dose per gram of organ.; format: ADME, organism-based; conditions: in vivo, 0.5 h; procedure, shortened: as §1
Rattus norvegicus [38] = organism: Rattus norvegicus; test: Tissue (lung) distribution in Albino male CD rats after 30 minutes expressed as percent of injected dose per gram of organ.; format: ADME, organism-based; conditions: in vivo, 0.5 h; procedure, shortened: as §1
Rattus norvegicus [39] = organism: Rattus norvegicus; test: Tissue (spleen) distribution in Albino male CD rats after 5 minutes expressed as percent of injected dose per gram of organ.; format: ADME, organism-based; conditions: in vivo; procedure, shortened: as §1
Rattus norvegicus [40] = organism: Rattus norvegicus; test: Tissue (kidney) distribution in Albino male CD rats after 30 minutes expressed as percent of injected dose per gram of organ.; format: ADME, organism-based; conditions: in vivo, 0.5 h; procedure, shortened: as §2

What does the source list for `CCC(C)N(C)C(=O)c1nc2ccccc2c(-c2ccccc2F)c1C` (stereo not given)?
I.D./g (Rattus norvegicus [1]): 0.12%; I.D./g (Rattus norvegicus [2]): 2.37%; I.D./g (Rattus norvegicus [3]): 0.11%; I.D./g (Rattus norvegicus [4]): 2.78%; I.D./g (Rattus norvegicus [5]): 0.77%; I.D./g (Rattus norvegicus [6]): 0.07%; I.D./g (Rattus norvegicus [7]): 0.09%; I.D./g (Rattus norvegicus [8]): 0.35%; I.D./g (Rattus norvegicus [9]): 0.14%; I.D./g (Rattus norvegicus [10]): 0.24%; I.D./g (Rattus norvegicus [11]): 1.79%; I.D./g (Rattus norvegicus [12]): 0.05%; I.D./g [13]: < 0.09%; I.D./g (Rattus norvegicus [14]): 0.86%; I.D./g (Rattus norvegicus [15]): 0.06%; I.D./g (Rattus norvegicus [16]): 0.08%; I.D./g (Rattus norvegicus [17]): 0.39%; I.D./g (Rattus norvegicus [18]): 0.45%; I.D./g [19]: < 0.03%; I.D./g (Rattus norvegicus [20]): 0.58%; I.D./g (Rattus norvegicus [21]): 2.53%; I.D./g (Rattus norvegicus [22]): 0.11%; I.D./g (Rattus norvegicus [23]): 0.46%; I.D./g (Rattus norvegicus [24]): 0.56%; I.D./g [25]: < 0.12%; I.D./g (Rattus norvegicus [26]): 1.77%; I.D./g (Rattus norvegicus [27]): 0.1%; I.D./g [28]: < 0.11%; I.D./g (Rattus norvegicus [29]): 0.71%; I.D./g (Rattus norvegicus [30]): 0.08%; I.D./g (Rattus norvegicus [31]): 0.18%; I.D./g (Rattus norvegicus [32]): 0.11%; I.D./g (Rattus norvegicus [33]): 0.1%; I.D./g (Rattus norvegicus [34]): 0.09%; I.D./g [35]: 0.12%; I.D./g (Rattus norvegicus [36]): 0.35%; I.D./g (Rattus norvegicus [37]): 0.06%; I.D./g (Rattus norvegicus [38]): 2.09%; I.D./g (Rattus norvegicus [39]): 0.34%; I.D./g (Rattus norvegicus [40]): 0.55%
